Measured values: publication PMC12709667 (Journal of Clinical Pharmacology, 2025)
“And” between values parts separate entries of the source, which are not always exact repeats. Equal entries are not always repeated.

Key:
[1] = target: CYP2C9 (Homo sapiens, UniProt P11712); assay: Cytochrome P450 inhibition; assay type: in vitro ADME
[2] = target: T1, CYP2B6 (Homo sapiens, UniProt P20813); assay type: in vitro ADME
T1 sequence (P20813 1-491): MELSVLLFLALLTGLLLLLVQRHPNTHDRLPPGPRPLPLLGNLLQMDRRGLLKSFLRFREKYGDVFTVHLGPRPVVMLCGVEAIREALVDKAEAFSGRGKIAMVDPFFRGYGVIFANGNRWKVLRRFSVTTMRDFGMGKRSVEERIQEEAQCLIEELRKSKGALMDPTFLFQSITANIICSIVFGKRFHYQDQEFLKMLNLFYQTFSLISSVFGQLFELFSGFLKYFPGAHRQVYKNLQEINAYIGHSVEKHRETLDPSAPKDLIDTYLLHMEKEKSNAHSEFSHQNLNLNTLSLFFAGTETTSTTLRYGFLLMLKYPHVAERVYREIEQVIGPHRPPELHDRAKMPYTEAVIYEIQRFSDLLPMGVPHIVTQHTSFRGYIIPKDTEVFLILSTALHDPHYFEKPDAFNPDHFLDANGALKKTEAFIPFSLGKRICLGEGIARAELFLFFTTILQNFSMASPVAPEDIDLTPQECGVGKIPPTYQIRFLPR

[3] = target: T2, UGT1A3 (Homo sapiens, UniProt P35503); assay: Phase 2 enzyme inhibition; assay type: in vitro ADME
T2 sequence (P35503 29-534): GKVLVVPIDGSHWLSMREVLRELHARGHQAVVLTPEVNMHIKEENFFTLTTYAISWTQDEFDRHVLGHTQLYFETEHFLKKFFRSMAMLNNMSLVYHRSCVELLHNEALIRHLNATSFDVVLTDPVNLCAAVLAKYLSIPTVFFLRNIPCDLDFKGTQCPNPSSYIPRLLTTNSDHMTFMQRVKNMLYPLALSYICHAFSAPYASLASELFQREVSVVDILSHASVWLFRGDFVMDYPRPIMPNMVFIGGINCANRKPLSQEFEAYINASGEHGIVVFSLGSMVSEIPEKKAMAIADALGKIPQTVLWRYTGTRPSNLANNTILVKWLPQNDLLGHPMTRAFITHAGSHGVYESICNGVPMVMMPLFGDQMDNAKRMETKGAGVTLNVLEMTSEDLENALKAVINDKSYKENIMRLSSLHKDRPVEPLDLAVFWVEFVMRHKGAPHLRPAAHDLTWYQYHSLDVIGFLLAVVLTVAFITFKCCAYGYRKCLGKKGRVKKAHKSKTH

[4] = target: T3, BCRP (Homo sapiens, UniProt Q9UNQ0); assay: DDI perpetrator study: rosuvastatin probe; assay type: in vivo; settings: miricorilant 400 mg once daily as perpetrator
T3 sequence (Q9UNQ0 1-655): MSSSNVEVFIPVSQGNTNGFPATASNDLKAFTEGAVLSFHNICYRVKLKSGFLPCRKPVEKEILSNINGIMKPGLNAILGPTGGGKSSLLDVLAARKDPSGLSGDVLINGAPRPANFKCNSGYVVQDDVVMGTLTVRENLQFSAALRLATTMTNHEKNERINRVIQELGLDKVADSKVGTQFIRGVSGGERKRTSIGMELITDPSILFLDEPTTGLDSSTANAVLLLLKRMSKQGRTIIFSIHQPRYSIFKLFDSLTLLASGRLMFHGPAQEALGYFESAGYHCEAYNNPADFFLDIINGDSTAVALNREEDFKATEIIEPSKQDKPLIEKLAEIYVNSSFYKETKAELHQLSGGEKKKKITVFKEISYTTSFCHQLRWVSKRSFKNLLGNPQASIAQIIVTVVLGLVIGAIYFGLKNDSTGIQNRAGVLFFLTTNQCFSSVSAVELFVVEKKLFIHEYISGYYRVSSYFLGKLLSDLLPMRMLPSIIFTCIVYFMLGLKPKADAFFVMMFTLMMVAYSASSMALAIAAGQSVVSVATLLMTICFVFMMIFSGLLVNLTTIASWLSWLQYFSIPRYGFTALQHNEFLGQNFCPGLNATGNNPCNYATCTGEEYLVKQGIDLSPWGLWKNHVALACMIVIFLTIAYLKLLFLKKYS

[5] = Human [14C] ADME study; assay type: in vivo
[6] = [14C] ADME study in male albino CD1 mice; assay type: in vivo, mouse
In short: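 Male albino CD1 mice received one oral dose of 50 mg/kg (5 MBq/kg) [14C]-labelled test compound. Blood and plasma were counted for total radioactivity. Urine and faeces were collected for excretion balance, and plasma, urine and faeces were used for metabolite profiling.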

[7] = target: MDR1/P-gp (Homo sapiens, UniProt P08183); assay: Transporter substrate assessment; assay type: in vitro ADME
[8] = target: T4, UGT1A1 (Homo sapiens, UniProt P22309); assay: DDI perpetrator study: dolutegravir probe; assay type: in vivo; settings: miricorilant 400 mg once daily as perpetrator
T4 sequence (P22309 26-533): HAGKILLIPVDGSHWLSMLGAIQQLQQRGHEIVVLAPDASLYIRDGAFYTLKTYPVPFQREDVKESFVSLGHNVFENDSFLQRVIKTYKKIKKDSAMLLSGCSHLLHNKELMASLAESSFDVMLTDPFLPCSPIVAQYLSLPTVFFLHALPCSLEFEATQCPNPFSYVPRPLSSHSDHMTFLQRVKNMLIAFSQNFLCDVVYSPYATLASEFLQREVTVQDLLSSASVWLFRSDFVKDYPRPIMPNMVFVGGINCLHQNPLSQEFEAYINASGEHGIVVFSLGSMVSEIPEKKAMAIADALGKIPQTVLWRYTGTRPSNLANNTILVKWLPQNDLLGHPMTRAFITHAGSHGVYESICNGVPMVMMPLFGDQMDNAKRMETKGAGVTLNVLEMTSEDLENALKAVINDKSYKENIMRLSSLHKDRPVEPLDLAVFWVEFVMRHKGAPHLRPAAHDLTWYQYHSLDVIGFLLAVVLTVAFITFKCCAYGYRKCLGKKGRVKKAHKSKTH

[9] = 28-day toxicology study; assay type: in vivo, monkey; settings: monkeys

Sequence of CYP2C9 (P11712 whole entry): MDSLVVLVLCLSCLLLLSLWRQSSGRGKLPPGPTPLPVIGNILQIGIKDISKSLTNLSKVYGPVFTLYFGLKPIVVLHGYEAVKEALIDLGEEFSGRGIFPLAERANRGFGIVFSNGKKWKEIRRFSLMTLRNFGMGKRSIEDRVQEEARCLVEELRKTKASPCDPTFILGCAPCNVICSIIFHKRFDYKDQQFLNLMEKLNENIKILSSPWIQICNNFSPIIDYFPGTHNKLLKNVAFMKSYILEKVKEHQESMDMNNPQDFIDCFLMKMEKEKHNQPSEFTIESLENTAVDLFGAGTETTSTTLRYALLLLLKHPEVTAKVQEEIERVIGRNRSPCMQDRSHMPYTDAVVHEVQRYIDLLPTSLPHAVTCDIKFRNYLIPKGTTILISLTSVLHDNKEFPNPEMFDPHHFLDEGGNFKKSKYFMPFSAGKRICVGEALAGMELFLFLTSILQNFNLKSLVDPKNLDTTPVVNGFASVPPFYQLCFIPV
Sequence of MDR1/P-gp (P08183 whole entry): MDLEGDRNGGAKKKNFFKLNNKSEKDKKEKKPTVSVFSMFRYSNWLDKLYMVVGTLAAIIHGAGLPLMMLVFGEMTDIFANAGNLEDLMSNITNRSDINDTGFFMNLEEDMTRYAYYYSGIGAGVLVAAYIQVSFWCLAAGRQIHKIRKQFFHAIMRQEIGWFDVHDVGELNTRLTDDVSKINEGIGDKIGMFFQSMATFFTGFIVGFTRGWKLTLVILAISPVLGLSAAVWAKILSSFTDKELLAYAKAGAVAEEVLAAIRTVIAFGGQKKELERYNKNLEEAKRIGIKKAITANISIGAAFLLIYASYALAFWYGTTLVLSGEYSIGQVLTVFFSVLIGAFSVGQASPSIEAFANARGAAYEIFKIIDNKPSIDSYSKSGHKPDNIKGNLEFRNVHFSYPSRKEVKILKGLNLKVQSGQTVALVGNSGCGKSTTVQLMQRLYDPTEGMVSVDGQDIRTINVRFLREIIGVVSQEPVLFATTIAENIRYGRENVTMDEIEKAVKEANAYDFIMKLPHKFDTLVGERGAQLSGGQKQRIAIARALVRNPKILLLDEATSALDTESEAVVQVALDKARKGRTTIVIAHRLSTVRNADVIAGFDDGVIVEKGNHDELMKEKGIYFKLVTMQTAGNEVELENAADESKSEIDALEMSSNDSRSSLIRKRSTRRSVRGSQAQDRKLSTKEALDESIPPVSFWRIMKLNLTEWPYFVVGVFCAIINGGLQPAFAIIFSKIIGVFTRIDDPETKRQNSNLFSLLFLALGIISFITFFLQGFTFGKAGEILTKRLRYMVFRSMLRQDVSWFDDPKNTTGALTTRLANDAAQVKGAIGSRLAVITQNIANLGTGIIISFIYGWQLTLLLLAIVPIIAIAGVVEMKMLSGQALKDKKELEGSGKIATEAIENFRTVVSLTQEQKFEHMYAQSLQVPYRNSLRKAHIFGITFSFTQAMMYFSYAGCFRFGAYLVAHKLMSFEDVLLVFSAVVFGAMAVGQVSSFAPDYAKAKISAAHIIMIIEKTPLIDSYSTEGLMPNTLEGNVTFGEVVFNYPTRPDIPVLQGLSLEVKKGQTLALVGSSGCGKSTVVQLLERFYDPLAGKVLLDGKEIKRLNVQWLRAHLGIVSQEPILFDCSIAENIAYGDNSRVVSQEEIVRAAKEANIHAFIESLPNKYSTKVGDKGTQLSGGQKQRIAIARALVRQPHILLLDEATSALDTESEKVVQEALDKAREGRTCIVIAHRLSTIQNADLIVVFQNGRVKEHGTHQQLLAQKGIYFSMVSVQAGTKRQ

## O=c1[nH]c(=O)c(Cc2cccc(C(F)(F)F)c2)c([C@H]2CC[C@H](c3ccccc3)CC2)[nH]1 [miricorilant]
[1]
  IC50: 7.7 µM
  time dependence of CYP2C9 inhibition: not time dependent
[2]
  inhibition of CYP2B6: No inhibition
[3]
  inhibition of UGT1A3: did not inhibit
[4]
  clinical inhibition of BCRP: moderate inhibitor
[5]; 240‐h sampling period, mean ± SD
  administered radioactivity recovered in excreta: 93.68 ± 1.63%
[5]; human, 150 mg oral solution
  administered dose recovered in urine: 4.56%
  total radioactivity recovered in feces: 89.12% and 89.12 ± 1.16%
[5]; male, human, plasma, po, 150 mg
  Cmax: 343 ng/mL
[5]; within the first 48 h post dose
  administered radioactivity eliminated: 19.28 ± 9.01%
[6]; by 24 h postdose
  recovery of radioactivity: quantitative recovery
[6]; single oral 50 mg/kg
  elimination of radioactivity in urine: 0.13% ± 0.04%
  fecal elimination of radioactivity: 98.7% ± 2.48%
  share of total radioactivity in plasma: 69%
[7]
  Substrate of MDR1/P-gp: not a substrate
[8]
  clinical inhibition of UGT1A1: does not inhibit
[9]
  adverse effects in 28‐day toxicology study: No adverse effects
